The Kd is the concentration at which binding is half-saturated.

Changes are numbered by the printed parent chain. Where a SMILES comes first, the peptide text is derived from it. The star is where a group is joined. Cbz = O=C(OCc1ccccc1)*

T1: Y120A-SPSB2 (12–224) (mouse, UniProt O88838 12-224, Y120A)
T1 sequence (looked up): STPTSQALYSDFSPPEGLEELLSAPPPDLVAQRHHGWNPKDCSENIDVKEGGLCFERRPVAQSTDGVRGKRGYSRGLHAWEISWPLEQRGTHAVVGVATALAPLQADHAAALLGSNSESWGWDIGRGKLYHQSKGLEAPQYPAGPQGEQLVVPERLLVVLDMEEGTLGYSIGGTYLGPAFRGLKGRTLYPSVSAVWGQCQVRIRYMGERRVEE

T2: SPSB2 SPRY domain (residues 12–224) (mouse, UniProt O88838 12-224)
T2 sequence (looked up): T1 sequence (looked up) with A109Y

B1: Par-4: prostate apoptosis response protein 4, SPSB binding partner containing ELNNNL (human) (protein, UniProt Q96IZ0 1-340, looked up)
PRKC apoptosis WT1 regulator …: MATGGYRTSSGLGGSTTDFLEEWKAKREKMRAKQNPPGPAPPGGGSSDAAGKPPAGALGTPAAAAANELNNNLPGGAPAAPAVPGPGGVNCAVGSAMLTRAAPGPRRSEDEPPAASASAAPPPQRDEEEPDGVPEKGKSSGPSARKGKGQIEKRKLREKRRSTGVVNIPAAECLDEYEDDEAGQKERKREDAITQQNTIQNEAVNLLDPGSSYLLQEPPRTVSGRYKSTTSVSEEDVSSRYSRTDRSGFPRYNRDANVSGTLVSSSTLEKKIEDLEKEVVRERQENLRLVRLMQDKEEMIGKLKEEIDLLNRDLDDIEDENEQLKQENKTLLKVVGQLTR

The subject of one test is iNOS degradation in Spsb2T/+ BMDMs. Briefly: iNOS degradation in Spsb2T/+ BMDMs after LPS/IFN-γ stimulation and wash. To be noted: 10 µM MG-132 in fresh medium after wash. In kind it is cell-based, mouse. The method, boiled down:
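Bone marrow macrophages (>95% CD11b+ after 6 d culture) from littermate controls, SPSB2-transgenic or SOCS-box-deleted transgenic mice, stimulated overnight with LPS/IFN-γ or left unstimulated. Washed, refed with medium ±10 µM MG-132 (proteasome inhibitor), lysed at set times after wash. Lysates run on SDS-PAGE, blotted with anti-iNOS, peroxidase secondary and ECL. Membranes stripped (0.1 M Gly, pH 2.9) and reprobed for tubulin as loading control.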
Take `CC(C)C[C@@H](C=O)NC(=O)[C@H](CC(C)C)NC(=O)[C@H](CC(C)C)NC(=O)OCc1ccccc1` [MG-132] (Cbz-Leu-Leu-Leu-aldehyde): the “effect on enhanced iNOS degradation” value is given as “abrogated”.

The next test concerns the target SPSB1.
Assay: not given
The note with it: SPSB1 binding to Par-4; ref Woo et al., 2006; cited from earlier work.
On to B1, for which the Kd is 146 nM.

The target in another test is SPSB2.
Assay: not given
The note with it: SPSB2 binding to Par-4; ref Woo et al., 2006; cited from earlier work.
Regarding B1, the Kd is 4.7 µM.

Another test addresses T1, Y120A-SPSB2 (12–224). The test is described as follows: ITC.
Conditions: not given
As for Ac-KEEKDINNNVKKT-NH2 [iNOS N-terminal peptide, wild type (Ac-KEEKDINNNVKKT-NH2)], the “fold reduction of affinity against wild-type SPSB2 (12–224)” value was approximately 5000 fold.

The next test concerns the target T2, SPSB2 SPRY domain (residues 12–224). Briefly: ITC.
Conditions: not given
Regarding Ac-KEEKDINNNVKKT-NH2 [iNOS N-terminal peptide, wild type (Ac-KEEKDINNNVKKT-NH2)], the Kd came to 13.3 ± 3 nM. In turn, Ac-KEEKDIQNNVKKT-NH2 [iNOS N-terminal peptide H (Ac-KEEKDIQNNVKKT-NH2)] registered a Kd of 40500 nM. Same read-out and setting: as for Ac-KEEADINNNAKAT-NH2 [iNOS N-terminal peptide O (Ac-KEEADINNNAKAT-NH2)], the figure is 311 ± 37 nM; as for Ac-KEEKDINANVKKT-NH2 [iNOS N-terminal peptide I (Ac-KEEKDINANVKKT-NH2)], 826 ± 20 nM; as for Ac-KEEKDINNNAKKT-NH2 [iNOS N-terminal peptide L (Ac-KEEKDINNNAKKT-NH2)], 56.8 ± 11.2 nM.

Molecule Ac-KEEADINNNVKKT-NH2 [iNOS N-terminal peptide C (Ac-KEEADINNNVKKT-NH2)] returned a Kd of 127 ± 23 nM. Still for that read-out and setting: as for Ac-KEEKAINNNVKKT-NH2 [iNOS N-terminal peptide E (Ac-KEEKAINNNVKKT-NH2)], the figure is 21600 ± 750 nM; as for Ac-KEEKDIANNVKKT-NH2 [iNOS N-terminal peptide G (Ac-KEEKDIANNVKKT-NH2)], 17200 nM; as for Ac-KEEKDANNNVKKT-NH2 [iNOS N-terminal peptide F (Ac-KEEKDANNNVKKT-NH2)], 23.5 ± 9.9 nM. In turn, Ac-KEAADINNNVKKT-NH2 [iNOS N-terminal peptide D (Ac-KEAADINNNVKKT-NH2)] had a Kd of 65.4 ± 7.4 nM.

For Ac-KEEKDINNNAKAT-NH2 [iNOS N-terminal peptide N (Ac-KEEKDINNNAKAT-NH2)], binding was put at a Kd of 180 ± 39 nM.

Ac-KEEKDINNNVKAT-NH2 [iNOS N-terminal peptide M (Ac-KEEKDINNNVKAT-NH2)] showed a Kd of 29.8 ± 12.2 nM. The same measure, in the same setting: as for Ac-KEAKDINNNVKKT-NH2 [iNOS N-terminal peptide B (Ac-KEAKDINNNVKKT-NH2)], the figure is 14 ± 3 nM.
